Data set [1] concerns MV4:11 cells. Put plainly: Induction of apoptosis. The note with it: 2 μM, up to 6 days. It counts as cell-based, human. A digest of the protocol: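 MV4:11 cells were exposed 0–6 days to 2 μM test compound, negative control or 0.1% DMSO, with medium and compound refreshed on day 3. Camptothecin (2 μM, 4 h) served as positive control. 5 × 10^5 cells were stained with Alexa Fluor488–annexin V for 15 min, then propidium iodide for 10 min. Flow cytometry recorded ≥10,000 events, with doublet exclusion and quadrants set on unstained cells. Annexin V+/PI− % is from three biological replicates, SEM.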

The subject of data set [2] is gene expression in MV4:11 cells. Put plainly: RNA-Seq. It is filed as cell-based, human. The note with it: overlap of RNA-seq and WDR5 ChIP-seq, MV4:11.
For data set [3], the system named is Molm13 clones CRISPR-targeted with EGFP or p53 gRNA. Put plainly: Proliferation assay in CRISPR-targeted Molm13 clones. It is filed as cell-based. The note with it: Homo sapiens, MOLM-13, 72 h, Molm13 clone 2p (p53 gRNA), 3-day treatment.
For the next data set, the system named is HL60 cells. In words: Proliferation assay. It counts as cell-based. The note with it: Homo sapiens, HL-60, 72 h. A digest of the protocol:
(§1)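 CellTiter-Glo, 5,000 cells/well. Cells received 0.1% DMSO or at least five two-fold dilutions of test compound (top 50 μM, final DMSO 0.1%), in triplicate wells and ≥2 biological replicates, for 72 h at 37°C. Reagent was added after equilibration to RT, with 30 min dark incubation before luminescence. Signals were normalized to DMSO wells and GI50 obtained by curve fitting. Curve error bars are SEM.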

In data set [4] the test system is MV4:11 cells. Put plainly: Proliferation assay. It is filed as cell-based, human. The note with it: MV4:11, 3 days, mean with SEM. A digest of the protocol: as §1
The test system of another data set is Molm13 cells. Put plainly: Proliferation assay. The conditions noted are these: Homo sapiens, MOLM-13, 72 h. It counts as cell-based. A digest of the protocol: as §1
Data set [5] deals with p53 and p21 protein levels in MV4:11 cells. Put plainly: p53/p21 induction western blot. It counts as cell-based, human. The note with it: MV4:11, 2 μM, 24 h. A digest of the protocol: (§2)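 Treatment lasted 24 h with test compound or its negative control, at 2 μM in MV4:11 and 3 μM in Molm13. Comparators were 2 μM Nutlin-3 or 0.1% DMSO. Four million cells were PBS-washed and lysed 10 min on ice in Kischkel buffer. p53 and p21 were detected by western blot, with histone H3 as loading control.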

In data set [6] the test system is p53 and p21 protein levels in Molm13 cells. Put plainly: p53/p21 induction western blot. It is filed as cell-based, human. The note with it: Molm13, 3 μM, 24 h. A digest of the protocol:
as §2
(Immunoblotting shows a protein as a band on a membrane.)

In data set [7] the target is T1, WDR5 (Homo sapiens, UniProt P61964). Put plainly: 10-mer-Thr-FAM peptide TR-FRET competition assay. It counts as binding. The conditions noted are these: Kd, corresponds to TR-FRET Ki of Table S1. Background: Time-resolved FRET reads energy transfer from a long-lived donor to a nearby acceptor.
For data set [8], the system named is p53 turnover in MV4:11 cells. Put plainly: Cycloheximide. The note with it: MV4:11, 2 μM, 24 h before CHX. It is filed as cell-based, human. A digest of the protocol: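 Before the cycloheximide chase, MV4:11 cells were pretreated 24 h with 2 μM test compound, 2 μM Nutlin-3 as comparator, or DMSO only. p53 was then followed by immunoblot.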
In data set [9] the test system is ribosome protein gene expression in MV4:11 cells. Put plainly: RT-qPCR quantification of RPG mRNA expression. It counts as cell-based, human. The conditions noted are these: MV4:11, three days, equal concentrations (4 µM) of OICR-9429 and C6. A digest of the protocol: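 Cells were lysed in Trizol and total RNA isolated on columns with DNase digestion. 1 μg RNA was reverse transcribed with MuLV reverse transcriptase in 20 μl, then diluted three-fold in nuclease-free water before qPCR.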
In general terms: Real-time PCR tracks product formation cycle by cycle.

The next data set has as its system MA93 FLT3-ITD cells. Put plainly: Proliferation assay. It is filed as cell-based. The note with it: Homo sapiens, 72 h. A digest of the protocol: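 CellTiter-Glo at 2,000 cells/well. MA93 Ras and MA93 FLT3/ITD were maintained in IMDM/20% FBS. Parental MA93 received IMDM/20% FBS plus 10 ng/mL human SCF, TPO, FLT3L, IL3 and IL6. Dosing used ≥5 two-fold dilutions from 50 μM top, 0.1% DMSO final, in triplicate wells with ≥2 biological replicates. Plates ran 72 h at 37°C, followed by 30 min reagent incubation at RT in the dark. GI50 came from DMSO-normalized luminescence.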

Data set [10] deals with MV4:11 cells. In words: Growth and viability time course. It counts as cell-based, human.
In data set [11] the target is T1, WDR5. In words: Western blot of endogenous WDR5 levels. It counts as cell-based. The note with it: MV4:11, 4 µM, 24 hours.
The next data set has as its system NOMO-1 cells. In words: Proliferation assay. It is filed as cell-based. The note with it: Homo sapiens, NOMO-1, 72 h. A digest of the protocol:
as §1

Data set [12] deals with TP53 mRNA on polysomes in MV4:11 cells. In words: Polysome fractionation with RT-qPCR. The note with it: MV4:11, 5 μM, 24 h. It counts as cell-based, human. A digest of the protocol:
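15 × 10^6 MV4:11 cells were treated 24 h with 5 μM test compound or DMSO and lysed 10 min on ice. Target mRNAs in monosomal and polysomal fractions were measured by RT-qPCR and normalized to GAPDH. Values were expressed as percent of total RNA, relative to DMSO.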

Data set [13] deals with gamma-H2AX in MV4:11 cells. In words: gamma-H2AX immunofluorescence, DNA damage. It counts as cell-based, human. The note with it: MV4:11, 4 µM. A digest of the protocol: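 Cells were cytospun onto slides (100,000 cells, 800 rpm, 3 min) and immunostained for γ-H2AX. Mean nuclear γ-H2AX signal was quantified and compared with DMSO by one-way ANOVA with Dunnett's test.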
The test system of another data set is GDM-1 cells. In words: Proliferation assay. It is filed as cell-based. The note with it: Homo sapiens, GDM-1, 72 h. A digest of the protocol: as §1
The subject of data set [14] is WDR5. Put plainly: Surface plasmon resonance direct affinity measurement. It counts as binding, Human. A digest of the protocol: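 Enhanced SPR (eSPR) was run externally using purified WDR5 supplied by the authors. Test compounds were prepared as 30 mM DMSO stock solutions.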
For data set [15], the target named is T1, WDR5. In words: ChIP-Seq of WDR5. It counts as cell-based. The note with it: MV4:11, 2 μM, 4 h. A digest of the protocol: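 MV4:11 cells at 10^6/ml were treated 4 h with 2 μM test compound, negative control or 0.1% DMSO. Cells were concentrated to 4 × 10^6/ml in PBS, fixed in 1% formaldehyde for 10 min at RT and quenched with 125 mM glycine. They were lysed in 1% SDS FA buffer. Sheared chromatin was diluted to 0.1% SDS and immunoprecipitated overnight at 4°C with anti-WDR5 (D9E1I or 429A) or IgG on BSA-blocked protein-A agarose. Peaks were compared by normalized average read counts.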

Where only a bound is given, the exact number is not on record here.

Consider 1 molecule from publication PMC6448596 (Cell reports, 2019).

The GI50 is the concentration that inhibits growth by half. As usually defined, the Kd is the constant that tells how readily two partners part at equilibrium. Lower therefore signals tighter binding.

For `Cc1nc(F)ccc1-c1cc(Cn2ccn(C)c2=N)cc(C(=O)NCc2ccc(Cl)c(Cl)c2)c1` [Compound C6, N-(3,4-Dichlorobenzyl)-3-(6-fluoro-2-methylpyridin-3-yl)-5-((2-imino-3-methyl-2,3-dihydro-1H-imidazol-1-yl)methyl)benzamide], in the data set on MV4:11 cells [1], the “annexin V staining, apoptotic cells” value is “appearance of apoptotic cells”. In data set [2], the “number of WDR5-bound genes induced” value was found to be 1. In [2], the “number of WDR5-bound genes repressed” value is listed as 59. Also, the GI50 in data set [3] came to 18 µM; with HL60 cells it was 14.8 ± 1.1 µM; with MV4:11 cells [4] (Homo sapiens, MV4-11, 72 h), 2 µM; in the data set with MV4:11 cells [4], 3.2 ± 0.213 µM; with Molm13 cells, 6.43 ± 0.683 µM; in the data set with MA93 FLT3-ITD cells it was 2.47 ± 0.137 µM. Also, the GI50 with NOMO-1 cells and in the data set on GDM-1 cells was over 50 µM each time. The “p53 and p21 protein induction” value was “moderately induces p53” in data set [5]; “p53 and p21 are also induced” in data set [6]. The equilibrium dissociation constant (Kd) at WDR5 [7] was about 0.0001 µM. Also, in data set [8], the “p53 turnover in CHX chase” value was “no detectable effects on p53 turnover”. For the same molecule, in data set [9], the “transcription of RPGs” value is “inhibited the transcription of RPGs”. In the data set on MV4:11 cells [10] (2 μM (GI50 concentration), 1-6 days), the “inhibition of proliferation, live cells over time” value is on record as “inhibition of proliferation can be detected within a few days of treatment”. Besides, the “cellular viability over time” value in the data set on MV4:11 cells [10] (2 μM, between 2 and 6 days of treatment) is reported as “progressive decrease in cellular viability”. Moreover, on WDR5 [11], the WDR5 protein levels entry is on record as “no measurable effect on WDR5 levels”. For the same molecule, the “polysome-associated mRNAs” value in data set [12] is “promoted an accumulation of polysome-associated mRNAs for TP53”. Besides, the “DNA damage response, accumulation of γ-H2AX foci” value in data set [13] is “does not induce a robust DNA damage response”. The “SPR affinity for WDR5 relative to values calculated by TR-FRET” value with WDR5 [14] is at most 2 fold. Also, the “WDR5 binding events on chromatin” value on WDR5 [15] was “robust decrease in all detectable WDR5 binding events”.
